Screening results: PubChem BioAssay, several laboratories
G6PDH counter: L. mesenteroides G6PDH inhibitors, counter-screen for G6PDH-coupled screening assays, biochemical, Leuconostoc mesenteroides enzyme | Purified L. mesenteroides G6PDH, diaphorase/resazurin coupled fluorescence, 45 min | inhibition, % at 5 µM | 200,000 tested, 0.12% active; in the data active = inhibition above about 50%
TbHK1 inh: Trypanosoma brucei hexokinase 1 inhibitors, primary screen, biochemical, G6PDH-coupled NADH absorbance, MLSCN library; inhibition, % at 10 µM; hexokinase 1 [Trypanosoma brucei]; 220,000 tested, 0.11% active; recombinant TbHK1, G6PDH-coupled NADH A340;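 active = inhibition of 50% or more in the single-dose primary screen; inactive = inhibition below 50%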
Diaph inh CS: diaphorase inhibitors and chemical oxidizers, primary screen, counter-screen for diaphorase-coupled primary assays, biochemical, uHTS, resorufin fluorescence; diaphorase resazurin-to-resorufin fluorescence, NADH, 16 min; bacterial (C. kluyveri) enzyme, not human; 190,000 tested, 0.69% active; inhibition, % at 20 µM;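 active = primary screen inhibition at 20 µM above a set limit, cut at about 50% in these data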;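 note: plate controls were DMSO with full reaction for no effect and wells lacking NADH for full effect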
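Test system: bacterial diaphorase enzyme (C. kluyveri); Quantity: 0.14 U/mL diaphorase, enzyme working solution; Times: reaction incubation of 16 min at room temperature; Measured by: fluorescence of resorufin formed from resazurin, Ex 544/Em 590 nm; Benchmarks: positive control minus NADH, DMSO neutral control.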
PfGluPho inh: PfG6PD enzyme inhibitors, primary screen, biochemical, fluorescence intensity, uHTS. glucose-6-phosphate dehydrogenase-6-phosphogluconolactonase (Plasmodium falciparum 3D7). PfGluPho enzyme, NADPH resazurin-diaphorase fluorescence. inhibition, % at 20 µM. 350,000 tested, 0.78% active. AID 504690, 2011;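 active = inhibition reaching at least a set limit at 20 µM in the primary screen, cut at about 59% in these data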;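 note: 0% = DMSO wells with substrate and 100% = DMSO wells lacking glucose-6-phosphate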
HKDC1 inh: HKDC1 hexokinase inhibitors, primary screen, biochemical, fluorescence, uHTS; Q2TB90; inhibition, % at 20 µM; AID 493160, 2011; recombinant HKDC1, G6PDH/diaphorase resazurin coupled fluorescence; 340,000 tested, 0.16% active;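 active = inhibition above about 35% when tested at 20 µM, limit read from the data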;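 note: plate controls were DMSO wells with enzyme for no effect and DMSO wells lacking enzyme for full effect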
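Test system: HK5 enzyme. Quantity: 5 µg/mL HK5 final. Reagent: glucose and ATP substrates. Schedule: 90 min reaction incubation at room temperature, dark. Technique: resazurin-to-resorufin fluorescence via G6PDH and diaphorase coupling, 525/613 nm. Control set: DMSO wells with and without enzyme mix.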
PfGluPho conf: PfG6PD inhibitors, hit retest, confirmation, biochemical, fluorescence intensity, single concentration | shares compounds with PfGluPho inh | recombinant PfGluPho, NADPH-diaphorase-resazurin fluorescence | inhibition, % at 20 µM | 2,400 tested, 34% active;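 active = inhibition of at least 50% at 20 µM in any single replicate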;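 note: 0% = DMSO with substrate and 100% = DMSO lacking glucose-6-phosphate substrate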
Diaph ctr 10uM: diaphorase inhibitors and chemical oxidizers, confirmation, counter-screen for P. falciparum G6PD inhibitor project, biochemical, fluorescence intensity, 10 µM NADPH; 820 tested, 39% active; AID 504862, 2011; diaphorase-coupled resazurin reduction, NADPH 10 uM; shares compounds with PfGluPho inh; inhibition, % at 20 µM;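 active = average inhibition reaching 50% or more with the compound at 20 µM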;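 note: resorufin red fluorescence formed as diaphorase reduces resazurin using NADPH; 0% = DMSO with enzyme and 100% = DMSO without enzyme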
Diaph ctr 30uM: diaphorase inhibitors and chemical oxidizers, confirmation, counter-screen for P. falciparum G6PD inhibitor project, biochemical, fluorescence intensity, 30 µM NADPH | shares compounds with PfGluPho inh | Diaphorase/resazurin coupled assay, resorufin fluorescence | inhibition, % at 20 µM | 820 tested, 29% active;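 active = inhibition averaging 50% or more, tested at 20 µM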;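 note: 0% = DMSO with enzyme and 100% = DMSO wells lacking diaphorase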
The depositor's hits bear a star; . = not tested or not shown. An excerpt weighted towards active compounds, which were near 1.2% of everything screened.

SMILES	G6PDH counter	TbHK1 inh	Diaph inh CS	PfGluPho inh	HKDC1 inh	PfGluPho conf	others
O=C(O)C(=Cc1ccccc1[N+](=O)[O-])c1ccc2c(c1)OCO2	.	.	.	-8	.	.
Cc1nc2nc(C)n(CCN3CCOCC3)c(=O)c2c(-c2cccc([N+](=O)[O-])c2)c1C(=O)CCCCCCCCCCN1CCC(c2ccccc2)(c2ccccc2)CC1	.	.	.	39	-3	.
CCN(CC)c1ccc(/C=C2\CCC(/C=C(/C#N)C(=O)Nc3ccccc3F)=C2N2CCOCC2)cc1	.	.	.	70*	18	-14
COC(=O)c1ccccc1N/C=C1\CCc2c(c(C)nn2-c2ccccn2)C1=O	26	-15	74*	74*	-1	64*	Diaph ctr 10uM=12;Diaph ctr 30uM=-4
O=C(CCCC(=O)NN=Cc1ccccc1Cl)NN=Cc1ccccc1Cl	.	.	.	86*	6	42
CC(C)c1ccc(N=C2N=C(N)c3ccccc32)cc1	.	-10	.	59*	0	30
Oc1ccc(CN2CCN(Cc3ccccc3)CC2)c2cccnc12	.	-1	.	-23	-2	.
N#C/C(=C\c1ccc(N2CCOCC2)o1)c1ccccc1	5	-6	5	48	-9	.
O=C(c1ccc2c(c1)N(Cc1ccccc1)C(=O)c1ccccc1S2)N1CCCC1	4	-8	10	102*	-3	72*	Diaph ctr 10uM=62*;Diaph ctr 30uM=63*
COc1ccc([N+](=O)[O-])cc1/C=N/NC(=O)CNC(=O)c1cccc(F)c1	-11	18	31	70*	-11	22
CC1CCN(c2ccc(NC(=O)c3ccccc3[N+](=O)[O-])cc2)CC1	9	5	-2	18	-15	.
Cc1ccc(OCc2nnc(NC(=O)c3ccco3)s2)cc1	-4	6	3	-22	-3	.
Cc1[nH]c2ccccc2c1/C=N/Nc1nncn1N	8	-15	-3	69*	1	60*	Diaph ctr 10uM=36;Diaph ctr 30uM=23
COc1ccc([N+](=O)[O-])cc1/C=N/NC(=O)CNC(=O)C(c1ccccc1)c1ccccc1	-25	-4	18	139*	6	86*	Diaph ctr 10uM=85*;Diaph ctr 30uM=80*
N#C/C(=N/Nc1ccc(OC(F)(F)F)cc1)C(N)=S	.	-18	.	-11	4	.
Cc1ccc(NC(=S)NCc2ccccn2)cc1	-5	3	9	-2	-10	.
NS(=O)(=O)c1cccnc1Nc1cccc(Cl)c1Cl	-1	-5	13	62*	10	13
CN(C)CC1CCC/C(=C/c2ccc(Cl)cc2)C1=O (stereo not drawn)	.	.	.	60*	31	21
CCc1nnc(N/N=C/c2ccc(O)c(OC)c2)n1N	.	.	.	72*	4	24
CN(Cc1ccccc1)S(=O)(=O)c1nnc(NC(=O)c2ccccc2)s1	.	.	.	44	-1	.
O=C1NC(Cc2ccc(O)cc2)c2nc3cc(Cl)ccc3c(=O)n2-c2cc3ccccc3cc21 (stereo not drawn)	.	.	.	-17	.	.
CCN(CC)CCCNc1ccc2ncn3c4ccc(O)cc4c(=O)c1c23	.	.	.	80*	29	-13
N=c1c(C(=O)NCc2ccco2)cc2c(=O)n3ccccc3nc2n1Cc1ccc(Cl)cc1	-3	4	11	12	6	.
CC(NC(=O)/C(C#N)=C/c1ccc([N+](=O)[O-])o1)c1ccccc1 (stereo not drawn)	.	.	.	92*	11	69*	Diaph ctr 10uM=64*;Diaph ctr 30uM=66*
COc1ccc(CNS(=O)(=O)CCNC(=O)c2cccc(OC)c2)cc1	.	.	.	10	-1	.
SMILES	G6PDH counter	TbHK1 inh	Diaph inh CS	PfGluPho inh	HKDC1 inh	PfGluPho conf	others
Cc1nn(C)c(Sc2ccccc2N)c1[N+](=O)[O-]	12	-6	15	64*	-9	15
Cc1ccc(/C=[N+](\[O-])c2ccc(N(C)C)cc2)c2nsnc12	-1	-9	41	64*	2	1
CC1(OC(=O)C2CCCC2)C(=O)C=C2C=C(c3ccsc3)N(C3CCCC3)C=C2C1=O (stereo not drawn)	.	-30	.	63*	23	38
COC(=O)CC1C(=O)NCCN1C(=O)CSc1nc2ccc([N+](=O)[O-])cc2s1 (stereo not drawn)	-9	-34	3	6	13	.
Cc1sc2ncnc(NCC(O)c3ccc([N+](=O)[O-])cc3)c2c1C (stereo not drawn)	.	.	.	9	-1	.
Cc1ccc(-n2c(SCC(=O)Nc3cc(C)on3)nc3c(c2=O)SC(C)C3)cc1 (stereo not drawn)	18	0	11	84*	0	31
Cc1ccccc1N(C(=O)c1csnn1)C(C(=O)NC1CCCC1)c1ccncc1 (stereo not drawn)	.	.	.	-11	-1	.
CN(Cc1ccccc1)C(=O)CN1CCN(S(=O)(=O)c2ccccc2F)CC1	.	.	.	-13	.	.
Cc1cc(OCCn2nc(C(=O)O)c3ccccc3c2=O)ccc1C(C)C	.	.	.	79*	6	32
Cc1ccc(NC(=O)NC(=O)CN2CCN(c3ccc(O)cc3)CC2)c(C)c1	.	.	.	72*	11	40
COc1ccc(C2=CC3=C(Br)C(=O)C(C)(OC(=O)c4ccc(Cl)nc4)C(=O)C3=CO2)cc1 (stereo not drawn)	.	-11	.	0	28	.
COc1ccc(CCNC(=O)CSCC(=O)Nc2cc(S(C)(=O)=O)ccc2Cl)cc1	.	.	.	2	-5	.
C[C@@]12C(=O)N(CC3CC3)CC(=O)N1[C@H](/C=C/c1ccccc1)[C@@H]1C(=O)N(c3ccccc3)C(=O)[C@@H]12	.	.	.	13	-1	.
O=c1oc2ccccc2c(Nc2cc3ccccc3cc2O)c1[N+](=O)[O-]	45	-19	46	0	11	.
C[C@@H]1CCCCO[C@H](CN(C)C(=O)Cc2ccccc2)[C@@H](C)CN([C@H](C)CO)C(=O)c2cc(NC(=O)Nc3ccccc3)ccc2O1	.	.	.	2	.	.
COc1cccc(/C=C2\CCC(C3CCCC3)C2=O)c1 (stereo not drawn)	.	.	.	8	3	.
C=CCc1cccc(/C=N/NC(=O)c2ccccc2OC)c1O	0	-10	21	79*	-8	30
Nc1ccc(-c2nc3ccccc3o2)cc1	.	.	.	-1	-1	.
O=C(CCCOc1ccc(Cl)cc1Cl)N/N=C/c1ccccc1	-3	2	22	119*	-1	86*	Diaph ctr 10uM=88*;Diaph ctr 30uM=71*
Cc1cc(-c2csc(N)n2)c(C)n1C	10	-6	8	64*	-2	-7
O=C(COc1cccc2ccccc12)Nc1ccc(Cl)cc1C(=O)O	.	.	.	75*	20	64*	Diaph ctr 10uM=60*;Diaph ctr 30uM=48
